Experimental data gathered from unrelated publications.
Protocols differ between the studies behind these lines.
Target: Tyrosine-protein kinase ZAP-70 (ZAP70, Homo sapiens, UniProt P43403)
One construct used (P43403 1-619): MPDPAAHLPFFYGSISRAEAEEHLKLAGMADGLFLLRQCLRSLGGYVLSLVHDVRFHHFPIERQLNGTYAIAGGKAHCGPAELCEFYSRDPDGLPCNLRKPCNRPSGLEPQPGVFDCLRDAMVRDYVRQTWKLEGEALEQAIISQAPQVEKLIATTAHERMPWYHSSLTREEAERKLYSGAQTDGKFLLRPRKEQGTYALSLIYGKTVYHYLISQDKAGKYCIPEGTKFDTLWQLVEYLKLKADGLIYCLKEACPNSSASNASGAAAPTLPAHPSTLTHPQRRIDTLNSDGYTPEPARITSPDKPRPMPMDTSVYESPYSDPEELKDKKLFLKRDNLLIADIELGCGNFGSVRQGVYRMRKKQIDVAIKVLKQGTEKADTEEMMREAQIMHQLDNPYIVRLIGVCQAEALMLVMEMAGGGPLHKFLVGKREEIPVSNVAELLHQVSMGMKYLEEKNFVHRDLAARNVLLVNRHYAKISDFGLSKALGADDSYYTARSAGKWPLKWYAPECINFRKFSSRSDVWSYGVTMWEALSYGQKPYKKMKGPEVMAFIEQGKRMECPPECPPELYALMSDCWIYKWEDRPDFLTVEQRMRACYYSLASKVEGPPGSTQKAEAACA

O=C(CSc1nc2nccnc2c(=O)n1CCc1ccccc1)Nc1nccs1  inhibition (enzyme activity, inhibitor; 10 µM): 14%
CCN(CC)CCNC(=O)c1c(C)[nH]c(/C=C2\C(=O)Nc3ccc(F)cc32)c1C  remaining activity (enzyme activity, inhibitor; 0.1 µM): 101%
COCCOc1nc(-c2ccc(Cl)nc2)nc2c1CN(C(=O)c1ncn3ccccc13)CC2  remaining binding (cell-free assay, competition with immobilised ligand; 0.1 µM): 95%
CC(C)(C)c1nc2c(s1)c1nc(N)ncc1c1ccc(NS(=O)(=O)c3c(F)cccc3F)c(F)c12  remaining activity (enzyme activity, inhibitor, radiometric; 1 µM): 95%
O=C(Nc1cnn(-c2csc(C(=O)NC3COC3)c2)c1)Nc1ccccc1Cl  remaining activity (enzyme activity, inhibitor; 5 µM): 102%
CCOc1cc(-c2nncn2C)ccc1Nc1ncc2cc(C)nc(NCC(C)(C)C)c2n1  inhibition (enzyme activity, inhibitor, FRET; 1 µM): < 15%
C[C@@H]1CN(c2cc(-c3n[nH]c4ccc(OC5(C)CC5)cc34)ncn2)C[C@H](C)O1  remaining binding (cell-free assay, competition with immobilised ligand; 0.1 µM): 83%
COc1cc2ncnc(Nc3ccc(F)c(Cl)c3)c2cc1OCCCN1CCOCC1  remaining signal (cell-free assay; 0.5 µM): 96.5%
O=C(N[C@H]1CCCCC/C=C\C2C[C@@]2(C(=O)O)NC(=O)[C@@H]2C[C@@H](Oc3ccncc3)CN2C1=O)OC1CCCC1 (stereo partly shown)  remaining binding (binding, competition with immobilised ligand; 1 µM): 96%
CNC(=O)c1cc(Oc2ccc(NC(=O)Nc3ccc(Cl)c(C(F)(F)F)c3)cc2)ccn1  inhibition (enzyme activity, inhibitor; 0.3 µM): -1%
Cc1ccc(C(=O)Nc2ccc(CN3CCN(C)CC3)c(C(F)(F)F)c2)cc1C#Cc1cnc2cccnn12  remaining activity (enzyme activity, inhibitor; 23.5 nM): 99%
CCN(CC)CCNC(=O)c1c(C)[nH]c(/C=C2\C(=O)Nc3ccc(F)cc32)c1C  inhibition (enzyme activity, inhibitor; 10 µM): 11%
Cc1[nH]c(/C=C2\C(=O)Nc3ccc(F)cc32)c(C)c1C(=O)N[C@H]1CCN(C(=O)N(C)C)C1  remaining activity (enzyme activity, inhibitor; 0.1 µM): 105%
CCCOc1ccc([C@H]2[C@H](C(=O)O)[C@@H](c3ccc4c(c3)OCO4)CN2CC(=O)Nc2c(CC)cccc2CC)cc1  remaining binding (cell-free assay, competition with immobilised ligand; 1 µM): 50%
COc1cc(Nc2cnc(C#N)c(O[C@H](C)CN(C)C)n2)ncc1-c1cnn(C)c1  remaining activity (enzyme activity, inhibitor, radiometric; 1 µM): 104%
Cc1ccc(C(=O)NCc2ccsc2)cc1C#Cc1cn(C(C)C)c2ncnc(N)c12  activity vs control (enzyme activity, inhibitor; 1 µM): 89%
CS(=O)(=O)N1CCCC(NC(=O)[C@H](CCC2CCCCC2)NC(=O)c2ccc(CNc3ncnc4c3nnn4-c3ccccc3)cc2)C1 (stereo partly shown)  remaining binding (cell-free assay, competition with immobilised ligand; 0.1 µM): 100%
CC/C(=N\NC(=O)NCc1cccc(O)c1)c1ccc(O)c(C)c1O  inhibition (enzyme activity, inhibitor; 0.1 µM): -2.1%
Nc1nc(Nc2ccc(S(N)(=O)=O)cc2)nn1C(=O)c1c(F)cccc1F  remaining signal (cell-free assay; 0.5 µM): 94.8%
Cc1cc(NC(=O)c2cccc3cc(-c4cccc5[nH]nc(N)c45)ccc23)ccc1F  activity vs control (enzyme activity, inhibitor; 0.1 µM): 109%
FC(F)(F)Oc1cccc(-c2cnc3ccc(-c4ccncc4)nn23)c1  activity vs control (enzyme activity, inhibitor, radiometric; 1 µM): 116%
CNCc1ccc(-c2cc(-c3nc(-c4ccc(S(=O)(=O)C(C)C)cc4)cnc3N)on2)cc1  inhibition (enzyme activity, inhibitor; 0.4 µM): 0%
O=C(O)c1cc(-c2ccc(C3CCNCC3)cc2)c2ccc(-c3ccc(C(F)(F)F)cc3)cc2c1  remaining binding (cell-free assay, competition with immobilised ligand; 1 µM): 100%
CC(C)(O)[C@H]1CC[C@H](Nc2ccc3ncc(-c4cccc(C(F)(F)F)c4)n3n2)CC1  remaining activity (enzyme activity, inhibitor; 1 µM): 93.4%
NS(=O)(=O)c1cc(NC(=O)Cc2ccccc2)ccc1Oc1cccc(Cl)c1  remaining binding (cell-free assay, competition with immobilised ligand; 1 µM): 87%
CCCOc1ccc(OC)c(F)c1C(=O)c1ccc(C(=O)N[C@@H]2CNC[C@H]2NC(=O)c2ccc3[nH]ncc3c2)cc1  remaining activity (enzyme activity, inhibitor; 10 µM): 90%
c1nc2c(Nc3ccc4c(c3)OCCO4)nc(Nc3ccc4c(c3)OCCO4)nc2[nH]1  activity vs control (enzyme activity, inhibitor; 10 µM): 62%
COc1ccc(COc2ccc(Cc3cnc(N)nc3N)cc2OC)cc1  remaining signal (cell-free assay; 0.5 µM): 94.3%
COc1cc2ncnc(Nc3ccc(Oc4ccccc4)c(C)c3C)c2cc1OC  inhibition (enzyme activity, inhibitor; 1 µM): -2%
COc1cc(-c2cn(C3CCc4ccccc4N(CC(F)(F)F)C3=O)nn2)ccc1-n1ccc(C)n1 (stereo not shown)  remaining binding (cell-free assay, competition with immobilised ligand; 1 µM): 82%
N#CCCc1ccc2c(c1)-c1[nH]c3ccc([N+](=O)[O-])cc3c1CC(=O)N2  remaining signal (cell-free assay; 0.5 µM): 106%
